Assay outcomes (PubChem)
Jurkat NFkB inh – inhibitors of induced NF-kB luciferase reporter, primary screen, TCR NF-kB activation inhibitor project, cell-based, luminescence, uHTS; inhibition, % at 4 µM; 330,000 compounds, 0.53% hits; Jurkat, PMA/ionomycin-induced NF-kB luciferase reporter; in the data active = inhibition above about 50%
APP transl inh – inhibitors of APP translation via 5'UTR reporter, primary screen, APP 5'UTR luciferase, SH-SY5Y cells | SH-SY5Y APP 5'UTR-luciferase reporter, luminescence | 190,000 compounds, 0.82% hits | inhibition, % at 2 µM | AID 1285, 2008;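 active = inhibition above a set limit, derived from the sample mean plus 3 SD, cut at about 45% in these data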
697 NFkB inh – inhibitors of PMA/ionomycin-induced NF-kB reporter, 697 cells, primary screen, B-cell NF-kB inhibitor project, cell-based, luminescence, uHTS | 330,000 compounds, 0.33% hits | inhibition, % at 4 µM | 697 B-cell NF-kB luciferase reporter, 16 h; in the data active = inhibition above about 35%
Lipid droplet – inhibitors of hepatocyte lipid droplet formation, primary screen, imaging, high-throughput imaging, BODIPY stain | AID 1656, 2009 | AML12 mouse hepatocytes, oleate lipid droplets | 240,000 compounds, 0.4% hits | inhibition, % at 6.5 µM;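 active = lipid droplet intensity inhibited by at least 50%, with more than 500 cells counted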
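material = mouse AML12 hepatocyte cell line, fixed after treatment | also added = 100 µM oleic acid challenge | doses = compound at 6.5 µM only | schedule = overnight exposure | technique = Image-based BODIPY and DAPI two-channel analysis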
H9c2 TAG inh – inhibitors of triacylglycerol accumulation, primary screen, cell-based, uHTS, fluorescence, H9c2; 230,000 compounds, 0.66% hits; inhibition, % at 12.5 µM; AID 651582, 2012; H9c2 cells, Nile Red lipid (TAG) fluorescence; cells loaded with 200 µM oleic acid;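 active = pattern-corrected inhibition of lipid staining of at least 50% with the nuclear-stain viability signal not falling by more than 50%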;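 also: 0% = DMSO wells and 100% = triacsin C control wells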
aSyn 5UTR inh – MLPCN primary screen, SNCA 5' untranslated region; inhibition, % (tested at 7.5 µM); alpha-synuclein 5'UTR reporter, inhibitor activity; 300,000 compounds, 0.82% hits; in the data active = inhibition above about 60%;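 also: H4 neuroglioblastoma cells stably carrying SNCA 5'UTR luciferase fusion; 0% = DMSO wells and 100% = positive control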
Lipid drop inh – hepatocyte lipid droplet accumulation inhibitors, confirmation, imaging, AML12 mouse hepatocytes, single concentration, high-content | 870 compounds, 65% hits | BODIPY lipid droplet imaging; droplets induced with 100 µM oleic acid | inhibition, % at 5.2 µM | shares compounds with Lipid droplet | AID 463183, 2010;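 active = inhibition of lipid droplet metric at least 50%, with more than 300 cells in each of four replicates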;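 also: plate controls were DMSO with oleic acid for no effect and 5 µM Triacsin-C for full effect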
AML12 cytotox – AML12 hepatocyte cytotoxicity, counter-screen for hepatic lipid droplet formation project, imaging, DAPI nuclear morphology imaging | shares compounds with Lipid droplet | AML12 mouse hepatocytes; stronger effect = higher value; cells fed 100 µM oleate overnight | z-score at 5 µM | 870 compounds, 3% hits; in the data active = z-score above about 6.3;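 also: compound exposure lasted overnight at 37 °C before fixation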
AML12 tox conf – AML12 hepatocyte cytotoxicity, confirmation, cytotoxicity control for hepatic lipid droplet formation project, cell-based, single concentration | shares compounds with Lipid droplet | AML12 mouse hepatocyte viability, ATP luminescence; cells loaded with 100 µM oleic acid | cytotoxicity, % at 50 µM | 530 tested, under 10 active | AID 463219, 2010;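 active = cytotoxicity above 50% in each of four replicates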;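 also: compound exposure lasted overnight at 37 °C before the ATP read; 0% = DMSO-treated cells and 100% = wells with no cells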
* marks the source's active call; other numbers are inactive results; / = not tested or not shown. An excerpt weighted towards active compounds, which were near 1.9% of everything screened.

SMILES | Jurkat NFkB inh | APP transl inh | 697 NFkB inh | Lipid droplet | H9c2 TAG inh | aSyn 5UTR inh | Lipid drop inh | AML12 cytotox | others
COC(=O)C1C2CC3c4[nH]c5cc(OC)ccc5c4CCN3CC2CC(OC(=O)CC(C)=O)C1OC (stereo unspecified) | / | / | / | / | -5 | / | / | /
CC1(C)Oc2ccc3ccc(=O)oc3c2/C(=C/Nc2ccc(O)cc2)C1=O | 0 | 8 | -11 | 56* | 30 | 3 | 94* | -0.42 | AML12 tox conf=-12
O=C(N/N=C/c1ccc(Cl)cc1Cl)c1n[nH]c2c1CCCC2 | 16 | 10 | -127 | 16 | / | -6 | / | /
O=c1oc2ccccc2cc1-c1ccc(O)cc1 | -64 | -47 | -107 | 1 | 6 | -101 | / | /
COc1ccc(NC(=O)CSc2nc3ccccc3nc2N2CCCC2)cc1Cl | -4 | / | 18 | 64* | 39 | 31 | 96* | -0.14 | AML12 tox conf=5
Cc1cccc(NC(=O)Cn2cc(C(=O)C3CC3)c3ccccc32)c1 | 21 | / | 19 | 51* | / | -6 | 93* | -0.11 | AML12 tox conf=20
CC(O)(c1cccnc1)c1nc(-c2cccc(C#N)c2)cs1 (stereo unspecified) | / | / | / | / | 0 | / | / | /
CC(Sc1ncnc2c1cnn2-c1ccccc1)C(=O)NCC1CCCO1 (stereo unspecified) | -10 | / | -19 | -10 | 3 | -19 | / | /
COC(=O)c1nn(-c2ccc(OC)cc2)c(=O)cc1O | -21 | 4 | 7 | / | -7 | 21 | / | /
Cc1ccccc1Cn1nc(C)c(NC(=O)C2c3ccccc3Oc3ccccc32)c1C | 8 | -5 | 5 | 81* | / | 23 | 100* | -0.32 | AML12 tox conf=-4
CC(=O)Nc1ccc(-c2csc(NC(=O)Cc3cccc(F)c3)n2)cc1 | 28 | / | 16 | 64* | / | 23 | 100* | 0.11 | AML12 tox conf=-14
CCOC(=O)C1=C(C)N=c2s/c(=C3/C(=O)Nc4ccccc43)c(=O)n2C1c1ccc(C)cc1 (stereo unspecified) | -19 | -19 | -3 | 30 | 8 | -4 | / | /
CCOc1ccc2c(c1)-c1c(ssc1=S)C(C)(C)N2C(=O)c1ccco1 | 46 | -3 | -81 | 75* | / | 11 | 90* | 21*
CCN(CC)S(=O)(=O)c1ccc(C(=O)NCc2ccc3[nH]c4c(c3c2)CCCC4)cc1 | 7 | 2 | -53 | 85* | 40 | -25 | 90* | 0.14 | AML12 tox conf=16
COc1cccc(NC(=O)CN(Cc2ccccc2)S(C)(=O)=O)c1 | -3 | 3 | 16 | 50* | / | -5 | 43 | -0.27
c1ccc(Oc2cccc(CN3CCCCC3)c2)cc1 | -8 | 42 | 13 | 56* | / | 5 | -4 | 0.1
CC(=O)OCC(=O)[C@@]1(O)CC[C@H]2[C@@H]3CCC4=CC(=O)CC[C@]4(C)[C@H]3[C@@H](O)C[C@@]21C | 1 | -59 | -7 | 50* | 21 | -14 | 24 | 0.65
O=C(CSc1nc2ccccc2c(=O)[nH]1)Nc1ccc(C(=O)O)cc1 | -3 | -4 | 20 | 21 | -5 | -11 | / | /
COc1ccc(NC(=O)N2CCCC(C(=O)NCc3ccccc3F)C2)cc1 (stereo unspecified) | 4 | / | -11 | -7 | / | -3 | / | /
CC(C)(C)NC(=O)CSc1nc2ccc(Nc3nc(N4CCOCC4)nc(N4CCOCC4)n3)cc2s1 | 2 | 10 | 9 | 53* | / | -3 | 89* | 0.59 | AML12 tox conf=-2
CSc1ccccc1NC(=O)CN(C)C(=O)C(C)SCc1nc2sc(C)c(C)c2c(=O)[nH]1 (stereo unspecified) | / | / | / | / | -14 | / | / | /
NC(=O)COc1ccc(/C=N\NC(=O)CC(=O)NCCc2ccccc2)cc1 | 20 | / | 11 | -8 | / | -15 | / | /
OC[C@@H]1CN(Cc2ccc(-c3ccccc3)cc2)C[C@H](n2cnc3c(N4CCOCC4)ncnc32)O1 | / | / | / | / | 3 | / | / | /
COc1ccc(NC(=O)c2ccc3nccnc3c2)cc1 | -77 | -82 | -52 | -10 | 0 | -102 | / | /
CC(C)(C)c1ccc(C(=O)NC(=O)CSc2n[nH]c(N)n2)cc1 | -7 | / | -4 | / | 18 | / | / | /
SMILES | Jurkat NFkB inh | APP transl inh | 697 NFkB inh | Lipid droplet | H9c2 TAG inh | aSyn 5UTR inh | Lipid drop inh | AML12 cytotox | others
COC(=O)c1ccc2nc(C)cc(Nc3ccc(N(C)C)cc3)c2c1 | 5 | 0 | -25 | -38 | 11 | -4 | / | /
Oc1c(/C=C/C=C/C=Nc2ccccc2)sc(=S)n1Cc1ccccc1 | -11 | / | -5 | 74* | 5 | -10 | 76* | 0.81 | AML12 tox conf=28
c1ccc(Cn2c(-c3ccco3)nc3nc4ccccc4nc32)cc1 | -36 | -61 | -35 | / | -2 | -215 | / | /
Cc1ccc(C(C(=O)NC2CCCCC2)N(C(=O)c2csnn2)C2CCCC2)o1 (stereo unspecified) | -11 | -8 | 7 | 52* | / | 6 | 81* | -0.24 | AML12 tox conf=13
CCOC(=O)C1=C(C)NC(=O)NC1/C=C/c1ccccc1 (stereo unspecified) | 25 | 16 | 20 | 62* | / | 14 | 24 | -0.43
COc1ccc(/C=C(/NC(=O)c2cccs2)C(=O)Nc2ccc(C)cc2)cc1OC | -18 | 23 | 16 | 61* | / | 16 | 100* | 0.21 | AML12 tox conf=9
CC1=C(C(=O)NC2CCCc3c2cnn3-c2cccc(C)c2C)OCCO1 (stereo unspecified) | / | / | / | 63* | -3 | 16 | 105* | -0.5 | AML12 tox conf=16
O=C(COc1ccccc1)Nc1ccc(-c2nnc(-c3ccco3)o2)cc1 | -62 | -31 | -84 | / | 12 | -84 | / | /
Cc1cc2c(cc1C)C(c1ccccc1Br)CC(=O)N2 (stereo unspecified) | 17 | -6 | 4 | 2 | 8 | 17 | / | /
Cc1nn(Cc2ccc(C(=O)Nc3ccc(Br)c4cccnc34)o2)c(C)c1Br | / | 8 | / | / | / | / | / | /
COc1ccc(Cl)cc1NC(=O)CCNC(=O)OCc1ccccc1 | 8 | -6 | -6 | 63* | / | 1 | 100* | 0.064 | AML12 tox conf=2
CN(C)c1nc(N/N=C/c2c[nH]c3ccccc23)nc(N2CCOCC2)n1 | 10 | -4 | 34 | 131* | 138 | -34 | 86* | 22*
COC(=O)C1=C(C)N=c2s/c(=C3\C(=O)Nc4ccccc43)c(=O)n2C1c1ccccc1 (stereo unspecified) | -17 | -8 | -6 | 60* | / | 15 | 56* | -0.52 | AML12 tox conf=69*
